# Measured values published in ChEMBL document CHEMBL3785029, “Synthesis and Characterization of Fatty Acid Conjugates of Niacin and Salicylic Acid” (J Med Chem, 2016).
# Experiments:
# [1] = tested on: Rattus norvegicus; assay: Cmax in portal vein cannulated Sprague-Dawley rat assessed as N-(2-aminoethyl)nicotinamide at 30 mg/kg, po measured up to 140 mins; assay type: ADME, organism-based; parameters: dose 30 mg/kg, route oral; conditions: in vivo
# Procedure, shortened: (§1)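 Sprague Dawley rats surgically fitted with indwelling jugular vein and portal vein cannulas; oral dosing, then serial blood draws from both portal and jugular veins at 10, 20, 40 min and 1, 2, 4, 6 hr post dose; plasma analysed for parent and metabolites by LC/MS/MS.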
# [2] = tested on: Liver; assay: Drug metabolism in Sprague-Dawley rat liver assessed as linker EPA metabolite (5Z,8Z,11Z,14Z,17Z)-N-(2-aminoethyl)icosa-5,8,11,14,17-pentaenamide formation at 300 mg/kg, qd administered through oral gavage for 7 days measured 2 hrs post last dose by LC/MS/MS analysis; assay type: ADME, organism-based; conditions: in vivo
# [3] = tested on: Intestine; assay: Drug metabolism in Sprague-Dawley rat intestine assessed as niacin formation at 300 mg/kg, qd administered through oral gavage for 7 days measured 2 hrs post last dose by LC/MS/MS analysis; assay type: ADME, organism-based; conditions: in vivo
# [4] = Cmax in portal vein cannulated Sprague-Dawley rat at 30 mg/kg, po measured up to 140 mins; assay type: ADME, organism-based; parameters: dose 30 mg/kg, route oral; conditions: portal vein blood; procedure, shortened: as §1
# [5] = tested on: Plasma; assay: Drug metabolism in Sprague-Dawley rat plasma assessed as niacin linker metabolite N-(2-aminoethyl)nicotinamide formation at 300 mg/kg, qd administered through oral gavage for 7 days measured 2 hrs post last dose by LC/MS/MS analysis; assay type: ADME, organism-based; conditions: in vivo
# [6] = target: T1, Fatty-acid amide hydrolase 1 (Homo sapiens, UniProt O00519); assay: Drug metabolism assessed as human recombinant N-terminal FLAG/C-terminal His-tagged FAAH1 (32 to 579 residues)-mediated compound hydrolysis by measuring release of EPA at 25 uM by LC/MS-MS analysis; assay type: ADME; conditions: TDE = time-dependent effect
# T1 sequence (O00519 whole entry): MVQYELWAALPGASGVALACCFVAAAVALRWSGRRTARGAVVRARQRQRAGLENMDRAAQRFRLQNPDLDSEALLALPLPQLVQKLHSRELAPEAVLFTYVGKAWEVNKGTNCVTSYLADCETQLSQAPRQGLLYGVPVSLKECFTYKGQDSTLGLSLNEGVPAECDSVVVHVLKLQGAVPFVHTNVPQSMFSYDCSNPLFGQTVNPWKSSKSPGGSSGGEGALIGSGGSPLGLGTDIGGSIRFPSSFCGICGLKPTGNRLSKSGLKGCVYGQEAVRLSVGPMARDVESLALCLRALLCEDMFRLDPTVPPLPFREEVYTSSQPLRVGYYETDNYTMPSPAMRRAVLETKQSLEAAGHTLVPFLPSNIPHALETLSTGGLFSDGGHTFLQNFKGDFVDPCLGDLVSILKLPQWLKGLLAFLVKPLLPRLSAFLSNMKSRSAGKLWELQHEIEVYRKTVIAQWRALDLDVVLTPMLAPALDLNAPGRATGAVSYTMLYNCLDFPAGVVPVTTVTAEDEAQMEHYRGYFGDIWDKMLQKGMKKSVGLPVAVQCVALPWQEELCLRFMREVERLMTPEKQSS
# [7] = target: T2, Fatty-acid amide hydrolase 1 (Rattus norvegicus, UniProt P97612); assay: Drug metabolism in rat liver lysate assessed as FAAH-mediated compound hydrolysis at 5 uM by LC-MS-MS analysis in the presence of PF3845; assay type: ADME, tissue-based
# T2 sequence (P97612 whole entry): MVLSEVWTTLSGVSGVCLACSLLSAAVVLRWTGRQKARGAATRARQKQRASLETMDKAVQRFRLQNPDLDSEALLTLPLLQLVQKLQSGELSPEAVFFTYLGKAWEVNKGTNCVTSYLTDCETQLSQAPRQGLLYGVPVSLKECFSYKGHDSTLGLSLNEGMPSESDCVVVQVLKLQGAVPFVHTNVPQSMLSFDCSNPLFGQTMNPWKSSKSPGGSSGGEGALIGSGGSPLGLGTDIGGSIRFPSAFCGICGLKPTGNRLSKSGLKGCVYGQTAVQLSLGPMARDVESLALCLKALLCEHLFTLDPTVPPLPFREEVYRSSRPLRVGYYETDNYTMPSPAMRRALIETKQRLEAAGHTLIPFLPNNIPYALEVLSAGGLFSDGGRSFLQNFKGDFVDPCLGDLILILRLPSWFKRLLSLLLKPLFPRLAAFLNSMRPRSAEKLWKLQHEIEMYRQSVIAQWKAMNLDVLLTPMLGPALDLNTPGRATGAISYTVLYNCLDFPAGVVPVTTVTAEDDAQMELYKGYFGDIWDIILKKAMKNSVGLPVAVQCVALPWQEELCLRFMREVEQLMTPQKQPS
# Procedure, shortened: (§2)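 Rat liver lysate, 3 mg/mL final, in 50 mM HEPES / 1 mM EDTA buffer, pre-equilibrated 20 min at 37 °C; reaction started by adding compound in DMSO; incubated at 37 °C and loss of starting material monitored by LC/MS/MS; FAAH inhibitor PF-3845 added where indicated.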
# [8] = tested on: Rattus norvegicus; assay: Cmax in jugular vein cannulated Sprague-Dawley rat assessed as N-(2-aminoethyl)nicotinamide at 30 mg/kg, po measured up to 140 mins; assay type: ADME, organism-based; parameters: dose 30 mg/kg, route oral; conditions: in vivo; procedure, shortened: as §1
# [9] = tested on: Rattus norvegicus; assay: Cmax in jugular vein cannulated Sprague-Dawley rat assessed nicotinuric acid at 30 mg/kg, po measured up to 140 mins; assay type: ADME, organism-based; parameters: dose 30 mg/kg, route oral; conditions: in vivo; procedure, shortened: as §1
# [10] = target: T2, Fatty-acid amide hydrolase 1; assay: Drug metabolism in rat liver lysate assessed as FAAH-mediated compound hydrolysis at 5 uM by LC-MS-MS analysis; assay type: ADME, tissue-based; procedure, shortened: as §2
# [11] = tested on: Rattus norvegicus; assay: Cmax in Sprague-Dawley rat assessed as salicylate-linker metabolite N-(2-aminoethyl)-2-hydroxy-benzamide at 300 mg/kg, po measured up to 24 hrs post dose; assay type: ADME, organism-based; parameters: dose 300 mg/kg, route oral; conditions: in vivo
# Procedure, shortened: (§3)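 Single oral dose of 300 mg/kg to Sprague Dawley rats. Plasma collected at 0, 0.5, 1, 2, 4, 8 and 24 hr. Analytes were the parent, the salicylate-linker and linker-DHA metabolites, salicylic acid and salicyluric acid; Cmax and AUClast derived.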
# [12] = Drug metabolism in Sprague-Dawley rat epididymal fat assessed as salicylic acid formation at 300 mg/kg, po administered for 7 days measured 4 hrs post dose on day 7; assay type: ADME, organism-based, Epididymal fat pad; conditions: in vivo
# Procedure, shortened: (§4)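 Male Sprague Dawley rats, groups of 4, dosed orally at 300 mg/kg once daily for 14 days. Animals killed on days 1, 3, 7 and 14, with plasma, brain, epididymal fat, liver and muscle taken 4 hr after dosing. Parent, salicylic acid and salicyluric acid were measured.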
# [13] = Drug uptake in Sprague-Dawley rat liver at 300 mg/kg, po administered for 7 days measured 4 hrs post dose on day 7; assay type: ADME, organism-based; conditions: read-out: Drug uptake; procedure, shortened: as §4
# [14] = tested on: Liver; assay: Drug metabolism in Sprague-Dawley rat liver assessed as salicyluric acid formation at 300 mg/kg, po administered for 14 days followed by 7 day washout cycle measured on day 21; assay type: ADME, organism-based; conditions: in vivo
# [15] = tested on: Brain; assay: Drug uptake in Sprague-Dawley rat brain at 300 mg/kg, po administered for 14 days measured 4 hrs post dose on day 1, 3, 7 and 14; conditions: in vivo
# [16] = tested on: Plasma; assay: Drug metabolism in Sprague-Dawley rat plasma assessed as salicyluric acid formation at 300 mg/kg, po administered for 14 days followed by 7 day washout cycle measured on day 21; assay type: ADME, organism-based; conditions: in vivo
# [17] = tested on: Plasma; assay: Drug metabolism in Sprague-Dawley rat plasma assessed as salicylic acid formation at 300 mg/kg, po administered for 14 days followed by 7 day washout cycle measured on day 21; assay type: ADME, organism-based; conditions: in vivo
# [18] = tested on: Rattus norvegicus; assay: AUClast in Sprague-Dawley rat assessed as salicylic acid at 300 mg/kg, po measured up to 24 hrs post dose; assay type: ADME, organism-based; parameters: time < 24 hr, dose 300 mg/kg, route oral; conditions: in vivo; procedure, shortened: as §3
compound,measurement,setting,value
CC/C=C\C/C=C\C/C=C\C/C=C\C/C=C\CCCC(=O)NCCNC(=O)c1cccnc1,Cmax,[1],2061 ng/mL
same,Drug metabolism,[2],8.7 ng/g
same,Drug metabolism,[3],279 ng/g
same,Cmax,[4],418 ng/mL
same,Drug metabolism,[5],2296 ng/mL
same,Drug metabolism,[6],tde
same,Drug metabolism,[7],metabolite_notdetected
same,Cmax,[8],336 ng/mL
same,Cmax,[9],135 ng/mL
same,Drug metabolism,[10]; TDE = time-dependent effect,tde
CC/C=C\C/C=C\C/C=C\C/C=C\C/C=C\C/C=C\CCC(=O)NCCNC(=O)c1ccccc1O [EDASALONEXENT],Cmax,[11],484 ng/mL
same,Drug metabolism,[12],65.03 ng/g
same,concentration at 4 h,[13],331 ng/g
same,Drug metabolism,[14],metabolite_notdetected
same,Drug uptake,[15],Not Active
same,Drug metabolism,[7],metabolite_notdetected
same,Drug metabolism,[10],metabolite_detected
same,Drug metabolism,[16],metabolite_notdetected
same,Drug metabolism,[17],metabolite_notdetected
same,AUClast,[18],229 ng·h/mL
